Experimental data published in BindingDB's records for doi:10.1016/j.bmc.2022.116974 (University of Maryland, 2022).

Target: Galectin-3 (Homo sapiens, UniProt P17931)
Test: Binding affinity to human galectin 3 by surface plasma resonance analysis
Method in brief: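 Recombinant human Gal-3 amine-coupled to a CM5 chip (about 1000 RU) with an ethanolamine reference channel. Analytes were serially diluted in 0.01 M HEPES pH 7.4, 0.15 M NaCl and 0.005% P20, then run at 25 °C and 30 μL/min with 120 s association and 300 s dissociation, followed by 3 M MgCl2 regeneration. EC50 was taken from the fitted binding curve.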

Sequence of Galectin-3 (P17931 whole entry): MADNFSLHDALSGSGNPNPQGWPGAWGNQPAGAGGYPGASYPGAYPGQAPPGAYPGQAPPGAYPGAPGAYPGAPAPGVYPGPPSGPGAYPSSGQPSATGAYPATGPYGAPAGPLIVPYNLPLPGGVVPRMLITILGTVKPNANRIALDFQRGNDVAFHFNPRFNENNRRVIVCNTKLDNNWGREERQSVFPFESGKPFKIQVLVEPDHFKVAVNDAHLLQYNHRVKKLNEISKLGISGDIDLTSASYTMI

| Compound | EC50 [µM] |
| --- | --- |
| [N-]=[N+]=NCCOCCOCCO[C@@H]1O[C@H](CO)[C@@H](O[C@@H]2O[C@H](CO)[C@H](O)[C@H](O)[C@H]2O)[C@H](O)[C@H]1O | > 1000 |
| CC(=O)N[C@H]1[C@@H](OCCOCCOCCN=[N+]=[N-])O[C@H](CO)[C@H](O)[C@@H]1O[C@@H]1O[C@H](CO)[C@H](O)[C@H](O)[C@H]1O | > 1000 |
| CC(=O)N[C@H]1[C@@H](OCCOCCOCCN=[N+]=[N-])O[C@H](CO)[C@H](O)[C@@H]1O | > 1000 |
